{"source": "paper PMC9968262", "about": "(American Journal of Clinical Dermatology, 2022)", "key": {"Maximal usage PK study": {"test": "Maximal usage PK study", "format": "in vivo, human", "conditions": "for steady state achieved by: plasma concentrations, roflumilast cream 0.3% once daily; for Tmax, h (min–max): plasma, Day 15, roflumilast cream 0.3% daily topical, mean (min–max)", "how_it_was_run": "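Open-label, single-arm, 2-week maximal-use study: 0.3% cream at 2 mg/cm2 once each evening to all plaques except the scalp. Subjects were adolescents 12–17 y (≥10% BSA) and adults (≥20% BSA), with IGA ≥3. Plasma was sampled predose and 1, 2, 4, 8 and 24 h post-dose on Days 1 and 15, plus 7, 14 and 21 days after the last dose. Analysis was LC-MS/MS (LLOQ 0.100 ng/mL) with noncompartmental linear trapezoidal methods.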"}, "Phase I/IIa study [1]": {"test": "Phase I/IIa study", "format": "in vivo, human", "conditions": "for plasma concentration, mean (SD): Day 28; for concentration at 24 h / concentration at 28 days: human, plasma, topical", "how_it_was_run": "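Cohort 2 was double-blind and vehicle-controlled: 0.15% or 0.5% cream once daily for 28 days. Patients had psoriasis for >6 months and ≤5% BSA involvement. Day 28 plasma was drawn before application and at 1, 2, 4, 6 and 24 h after the last dose. Parent and N-oxide were quantified by validated LC-MS/MS (LLOQ 0.100 ng/mL).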"}, "[2]": {"test_system": "phosphodiesterase 4 (PDE4)", "conditions": "active metabolite; cited from earlier work"}, "[3]": {"conditions": "cited from earlier work; for peak plasma concentration (Cmax): healthy volunteers; for elimination half-life: roflumilast administered orally"}, "DERMIS-1": {"test": "DERMIS-1", "format": "in vivo, human", "conditions": "for Week 4 extrapolated AUC24, h*ng/mL / Week 8 extrapolated AUC24, h*ng/mL: predose concentration x 24, mean (SD)", "how_it_was_run": "(§1)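 Patients with chronic plaque psoriasis covering 2–20% BSA were randomized 2:1 (double-blind) to 0.3% cream or vehicle. Cream was applied once daily for 8 weeks, including to new lesions. Predose (Ctrough) plasma was sampled at Baseline, Week 4 and Week 8. Parent and N-oxide were measured by validated LC-MS/MS (LLOQ 0.100 ng/mL). AUC24 = observed predose concentration × 24.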"}, "Phase I/IIa study [4]": {"test": "Phase I/IIa study", "format": "in vivo, human", "conditions": "for skin samples with measurable (quantifiable) level: N = 27 skin samples; for Kp at 24 h / concentration at 24 h / concentration at 28 days: human, topical; for Kp at 24 h: skin (punch biopsy) / plasma; for concentration at 24 h / concentration at 28 days: skin (punch biopsy)"}, "DERMIS-2": {"test": "DERMIS-2", "format": "in vivo, human", "conditions": "for Week 4 extrapolated AUC24, h*ng/mL / Week 8 extrapolated AUC24, h*ng/mL: predose concentration x 24, mean (SD)", "how_it_was_run": "as §1"}, "[5]": {"conditions": "cited from earlier work"}, "[6]": {"conditions": "oral 500 µg; cited from earlier work"}, "[7]": {"conditions": "at 22 °C; cited from earlier work"}, "[8]": {"conditions": "multiple dosing of oral roflumilast 500 µg"}, "[9]": {"conditions": "age 6–11 years (N = 1), predose concentration x 24"}, "[10]": {"conditions": "age 12–17 years (N = 3), predose plasma (Ctrough), mean (SD)"}, "[11]": {"conditions": "age ≥ 18 years (N = 241), predose plasma (Ctrough), mean (SD)"}, "[12]": {"conditions": "age 6–11 years (N = 1), predose plasma (Ctrough)"}, "[13]": {"conditions": "age 12–17 years (N = 5), predose plasma (Ctrough), mean (SD)"}, "[14]": {"conditions": "age ≥ 18 years (N = 244), predose plasma (Ctrough), mean (SD)"}}, "note": "Values joined by “and” are separate entries in the source; they are usually repeats but may differ in a detail not shown here. Equal values may be shown once. Read-outs that look alike come from different tables or passages of the source.", "data": [{"smiles": "O=C(Nc1c(Cl)c[n+]([O-])cc1Cl)c1ccc(OC(F)F)c(OCC2CC2)c1", "note": "[roflumilast N-oxide]", "values": [{"measurement": "steady state achieved by", "setting": "Maximal usage PK study", "result": "≤ 15", "unit": "days"}, {"measurement": "Tmax, h (min–max)", "setting": "Maximal usage PK study; adolescents 12–17 years", "result": "16.5 (1.0–24.0) h"}, {"measurement": "Tmax, h (min–max)", "setting": "Maximal usage PK study; adults ≥18 years", "result": "12.9 (0–24) h"}, {"measurement": "roflumilast N-oxide plasma concentrations relative to roflumilast concentrations", "setting": "Maximal usage PK study; repeat daily topical roflumilast cream 0.3%, steady state", "result": "eightfold"}, {"measurement": "plasma concentration, mean (SD)", "setting": "Phase I/IIa study [1]; roflumilast cream 0.15% (n = 21)", "result": "5.44 [4.95] ng/mL"}, {"measurement": "plasma concentration, mean (SD)", "setting": "Phase I/IIa study [1]; roflumilast cream 0.5% (n = 20)", "result": "6.52 [4.04] ng/mL"}, {"measurement": "potency of N-oxide metabolite relative to roflumilast", "setting": "[2]", "result": "threefold less potent"}, {"measurement": "systemic exposure of roflumilast N-oxide relative to roflumilast", "setting": "[3]; intravenous administration of roflumilast", "result": 7.4, "unit": "times"}, {"measurement": "peak plasma concentration (Cmax)", "setting": "[3]; [8]", "result": 21.7, "unit": "ng/mL"}, {"measurement": "systemic exposure of roflumilast N-oxide relative to roflumilast", "setting": "[3]; oral administration of roflumilast", "result": 12.4, "unit": "times"}, {"measurement": "elimination half-life", "setting": "[3]", "result": 30, "unit": "h"}, {"measurement": "Week 8 extrapolated AUC24", "setting": "DERMIS-1; [9]", "result": 103, "unit": "ng·h/mL"}, {"measurement": "Week 4 extrapolated AUC24, h*ng/mL", "setting": "DERMIS-1; age 12–17 years (N = 3)", "result": "202 (91.2) h*ng/mL"}, {"measurement": "Week 8 extrapolated AUC24, h*ng/mL", "setting": "DERMIS-1; age 12–17 years (N = 3)", "result": "209 (132) h*ng/mL"}, {"measurement": "Week 4 conc., ng/mL", "setting": "DERMIS-1; [10]", "result": "8.42 (3.80) ng/mL"}, {"measurement": "Week 8 conc., ng/mL", "setting": "DERMIS-1; [10]", "result": "8.71 (5.49) ng/mL"}, {"measurement": "Week 4 extrapolated AUC24, h*ng/mL", "setting": "DERMIS-1; age ≥ 18 years (N = 241)", "result": "288 (310) h*ng/mL"}, {"measurement": "Week 8 extrapolated AUC24, h*ng/mL", "setting": "DERMIS-1; age ≥ 18 years (N = 241)", "result": "242 (290) h*ng/mL"}, {"measurement": "Week 4 conc., ng/mL", "setting": "DERMIS-1; [11]", "result": "11.8 (12.9) ng/mL"}, {"measurement": "Week 8 conc.", "setting": "DERMIS-1; [11]", "result": "9.86 ng/mL and 9.9 ng/mL"}, {"measurement": "skin samples with measurable (quantifiable) level", "setting": "Phase I/IIa study [4]", "result": "only one sample"}, {"measurement": "skin samples with measurable (quantifiable) level", "setting": "Phase I/IIa study [4]; listed as Roflumilast N-oxide", "result": "only one skin sample"}, {"measurement": "skin concentrations lower than circulating plasma concentrations", "setting": "Phase I/IIa study [4]; skin LLOQ of 0.2 ng/g, cream 0.15% and 0.5%", "result": "at least 30 fold"}, {"measurement": "Week 4 extrapolated AUC24", "setting": "DERMIS-2; [9]", "result": 576, "unit": "ng·h/mL"}, {"measurement": "Week 8 extrapolated AUC24", "setting": "DERMIS-2; [9]", "result": 614, "unit": "ng·h/mL"}, {"measurement": "Week 4 conc.", "setting": "DERMIS-2; [12]", "result": 24.0, "unit": "ng/mL"}, {"measurement": "Week 8 conc.", "setting": "DERMIS-2; [12]", "result": 25.6, "unit": "ng/mL"}, {"measurement": "Week 4 extrapolated AUC24, h*ng/mL", "setting": "DERMIS-2; age 12–17 years (N = 5)", "result": "84.6 (58.4) h*ng/mL"}, {"measurement": "Week 8 extrapolated AUC24, h*ng/mL", "setting": "DERMIS-2; age 12–17 years (N = 5)", "result": "161 (174) h*ng/mL"}, {"measurement": "Week 4 conc., ng/mL", "setting": "DERMIS-2; [13]", "result": "3.53 (2.44) ng/mL"}, {"measurement": "Week 8 conc., ng/mL", "setting": "DERMIS-2; [13]", "result": "6.72 (7.24) ng/mL"}, {"measurement": "Week 4 extrapolated AUC24, h*ng/mL", "setting": "DERMIS-2; age ≥ 18 years (N = 244)", "result": "294 (338) h*ng/mL"}, {"measurement": "Week 8 extrapolated AUC24, h*ng/mL", "setting": "DERMIS-2; age ≥ 18 years (N = 244)", "result": "249 (308) h*ng/mL"}, {"measurement": "Week 4 conc., ng/mL", "setting": "DERMIS-2; [14]", "result": "12.2 (14.1) ng/mL"}, {"measurement": "Week 8 conc.", "setting": "DERMIS-2; [14]", "result": 10.2, "unit": "ng/mL"}]}, {"smiles": "O=C(Nc1c(Cl)cncc1Cl)c1ccc(OC(F)F)c(OCC2CC2)c1", "note": "[roflumilast]", "values": [{"measurement": "steady state achieved by", "setting": "Maximal usage PK study", "result": "≤ 15", "unit": "days"}, {"measurement": "peak-to-trough ratio (plasma)", "setting": "Maximal usage PK study; steady state (Day 15), topical roflumilast cream 0.3%", "result": 1.2}, {"measurement": "concentration at 24 h", "setting": "Phase I/IIa study [1]; 0.15 % cream", "result": 1.15, "unit": "ng/mL"}, {"measurement": "concentration at 28 days", "setting": "Phase I/IIa study [1]; 0.15 % cream", "result": 1.03, "unit": "ng/mL"}, {"measurement": "concentration at 24 h", "setting": "Phase I/IIa study [1]; 0.5 % cream", "result": 0.805, "unit": "ng/mL"}, {"measurement": "concentration at 28 days", "setting": "Phase I/IIa study [1]; 0.5 % cream", "result": 1.15, "unit": "ng/mL"}, {"measurement": "logP", "setting": "[5]", "result": 3.53}, {"measurement": "oral bioavailability", "setting": "[3]; 500 µg oral dose", "result": "approximately 79%"}, {"measurement": "time to absorption / peak levels after oral dose", "setting": "[3]; 500 µg oral dose", "result": "about 1.25 h"}, {"measurement": "time to absorption / peak levels after oral dose", "setting": "[3]; 500 µg oral dose, listed as Roflumilast", "result": 1, "unit": "h"}, {"measurement": "Cmax in COPD patients higher than in healthy volunteers", "setting": "[3]; [8]", "result": "about 6%"}, {"measurement": "peak plasma concentration (Cmax)", "setting": "[3]; [8]", "result": 6.01, "unit": "ng/mL"}, {"measurement": "peak-to-trough ratio", "setting": "[3]; oral administration", "result": "greater than 10"}, {"measurement": "elimination half-life", "setting": "[3]", "result": "17 to 30 h and 17 h"}, {"measurement": "Week 8 extrapolated AUC24, h*ng/mL", "setting": "DERMIS-1; age ≥ 18 years (N = 241)", "result": "47.4 (58.3) h*ng/mL"}, {"measurement": "Week 4 conc., ng/mL", "setting": "DERMIS-1; [11]", "result": "2.05 (2.83) ng/mL"}, {"measurement": "skin samples with measurable (quantifiable) level", "setting": "Phase I/IIa study [4]", "result": "All but one sample"}, {"measurement": "Kp at 24 h", "setting": "Phase I/IIa study [4]; 0.15 % cream", "result": 126}, {"measurement": "Kp at 24 h", "setting": "Phase I/IIa study [4]; 0.5 % cream", "result": 61.8}, {"measurement": "concentration at 24 h", "setting": "Phase I/IIa study [4]; 0.15 % cream", "result": 84, "unit": "ng/mL"}, {"measurement": "concentration at 28 days", "setting": "Phase I/IIa study [4]; 0.15 % cream", "result": 120, "unit": "ng/g"}, {"measurement": "concentration at 24 h", "setting": "Phase I/IIa study [4]; 0.5 % cream", "result": 51, "unit": "ng/mL"}, {"measurement": "concentration at 28 days", "setting": "Phase I/IIa study [4]; 0.5 % cream", "result": 56.1, "unit": "ng/g"}, {"measurement": "diarrhea (occurrence)", "setting": "[6]", "result": 9.5, "unit": "%"}, {"measurement": "nausea (occurrence)", "setting": "[6]", "result": 4.7, "unit": "%"}, {"measurement": "weight decreased (occurrence)", "setting": "[6]", "result": 7.5, "unit": "%"}, {"measurement": "water solubility", "setting": "[7]", "result": "0.52 to 0.56", "unit": "µg/mL"}]}]}
